This is an account of results in ChEMBL document CHEMBL3414471 (J Med Chem, 2015).

One assay is filed under the species Homo sapiens. Briefly: Selectivity ratio of EC50 for human 5-HT2B receptor to EC50 for human 5HT2C receptor.
Assay [1] addresses T1, 5-hydroxytryptamine receptor 2B (Homo sapiens, UniProt P41595). Nature of the assay: Agonist activity at human 5-HT2B receptor expressed in HEK293 cells assessed as calcium flux by FLIPR assay relative to 5-HT. It is filed as functional, cell-based. In a few lines: (§1)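 Flp-In-293 cells stably expressing human 5-HT2A, 5-HT2B or 5-HT2C-INI; grown 24–48 h in DMEM/10% dialyzed FBS, plated on poly-L-Lys at 12000 cells/well in 1% dialyzed FBS for 24 h. Loaded 1 h at 37 °C with calcium dye in HBSS, 20 mM Hepes pH 7.40, 2.5 mM probenecid.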
A general note: Calcium assays in cells follow changes in intracellular calcium, usually with a dye or a luminescent sensor.

Assay [2] deals with T2, 5-hydroxytryptamine receptor 2C (Homo sapiens) (UniProt P28335).
T2 sequence (whole entry): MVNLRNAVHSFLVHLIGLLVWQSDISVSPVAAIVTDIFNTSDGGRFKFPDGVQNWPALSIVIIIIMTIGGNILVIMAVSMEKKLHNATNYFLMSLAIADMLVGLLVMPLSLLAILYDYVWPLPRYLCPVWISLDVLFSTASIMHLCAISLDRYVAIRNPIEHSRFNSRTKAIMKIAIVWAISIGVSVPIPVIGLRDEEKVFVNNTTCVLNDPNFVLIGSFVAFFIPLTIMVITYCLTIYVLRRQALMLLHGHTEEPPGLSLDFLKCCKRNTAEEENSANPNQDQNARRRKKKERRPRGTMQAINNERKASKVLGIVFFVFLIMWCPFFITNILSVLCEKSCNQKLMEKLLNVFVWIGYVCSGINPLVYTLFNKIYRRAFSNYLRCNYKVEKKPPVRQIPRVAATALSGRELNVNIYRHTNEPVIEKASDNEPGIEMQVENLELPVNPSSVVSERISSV
Nature of the assay: Agonist activity at human 5-HT2C receptor expressed in HEK293 cells assessed as calcium flux by FLIPR assay relative to 5-HT. It is filed as functional, cell-based. In a few lines: as §1

Assay [3] deals with T1, 5-hydroxytryptamine receptor 2B. Briefly: Agonist activity at human 5-HT2B receptor expressed in HEK293 cells assessed as calcium flux by FLIPR assay. It is filed as functional, cell-based.
Assay [4] has as its target T3, 5-hydroxytryptamine receptor 2C (Homo sapiens, UniProt P28335).
T3 sequence (P28335 whole entry): T2 sequence (whole entry)
Briefly: Agonist activity at human 5-HT2C receptor expressed in HEK293 cells assessed as calcium flux by FLIPR assay. It is filed as functional, cell-based.

Assay [5] concerns the target 5-hydroxytryptamine receptor 2A (Homo sapiens, UniProt P28223). Nature of the assay: Agonist activity at human 5-HT2A receptor expressed in HEK293 cells assessed as calcium flux at 10 uM by FLIPR assay. It is filed as functional, cell-based. In a few lines:
(§2)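 Flp-In-293 cells stably expressing human 5-HT2A, 5-HT2B or 5-HT2C-INI, grown in DMEM with 10% dialyzed FBS, then plated for 24 h in 1% dialyzed FBS. Cells were loaded 1 h at 37 °C with calcium dye in Hepes-buffered HBSS, pH 7.40, containing 2.5 mM probenecid. FLIPR read 10 s baseline, then 120 s after drug addition.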

For assay [6], the target named is T2, 5-hydroxytryptamine receptor 2C (Homo sapiens). Nature of the assay: Agonist activity at human 5-HT2C receptor expressed in HEK293 cells assessed as calcium flux at 10 uM by FLIPR assay. It is filed as functional, cell-based. An outline of the steps: as §2

Calls of active or inactive are those of the source. No cut-off for these calls is given here.

A word on the Emax: it is the greatest response seen or fitted, relative to the assay's reference. For orientation: EC50 means the concentration at which the effect is half-maximal.

T1 sequence (P41595 whole entry): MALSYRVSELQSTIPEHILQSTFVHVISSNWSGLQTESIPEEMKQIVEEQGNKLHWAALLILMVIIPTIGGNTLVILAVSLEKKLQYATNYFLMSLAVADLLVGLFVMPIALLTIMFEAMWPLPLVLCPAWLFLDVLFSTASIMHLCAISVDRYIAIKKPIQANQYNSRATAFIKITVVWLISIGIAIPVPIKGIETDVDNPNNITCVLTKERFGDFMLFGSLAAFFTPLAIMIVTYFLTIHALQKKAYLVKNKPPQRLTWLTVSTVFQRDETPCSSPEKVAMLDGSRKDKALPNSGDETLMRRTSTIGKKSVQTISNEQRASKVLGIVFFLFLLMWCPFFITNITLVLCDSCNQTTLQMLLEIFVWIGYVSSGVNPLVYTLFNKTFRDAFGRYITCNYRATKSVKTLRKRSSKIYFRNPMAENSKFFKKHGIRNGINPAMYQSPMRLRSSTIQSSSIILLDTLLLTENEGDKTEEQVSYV
5-hydroxytryptamine receptor 2A, sequence (P28223 whole entry): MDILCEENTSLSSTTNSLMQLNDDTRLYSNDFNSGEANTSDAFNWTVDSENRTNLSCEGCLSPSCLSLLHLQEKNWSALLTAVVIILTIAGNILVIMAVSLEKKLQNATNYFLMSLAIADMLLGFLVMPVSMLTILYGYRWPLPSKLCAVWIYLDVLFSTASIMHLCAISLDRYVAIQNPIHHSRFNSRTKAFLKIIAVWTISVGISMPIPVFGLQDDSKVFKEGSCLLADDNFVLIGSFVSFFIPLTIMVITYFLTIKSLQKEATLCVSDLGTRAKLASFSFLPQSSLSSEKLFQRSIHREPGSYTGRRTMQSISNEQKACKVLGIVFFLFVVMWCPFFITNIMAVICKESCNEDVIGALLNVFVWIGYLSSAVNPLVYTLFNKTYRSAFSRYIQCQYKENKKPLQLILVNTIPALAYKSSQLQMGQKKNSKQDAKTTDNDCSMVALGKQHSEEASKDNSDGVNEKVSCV

Take `CCCOc1ccc(Cl)cc1[C@H]1C[C@@H]1CN`: the Ratio EC50 in the assay filed under Homo sapiens stood at 33. Besides, the maximum response (Emax) in assay [1] worked out at 25%; in assay [2], 72%. Also, the EC50 in assay [3] stood at 3.44 µM; in assay [4] it was 0.103 µM. In addition, the outcome in assay [5] was inactive.
With `C=C(C)COc1ccc(Cl)cc1[C@@H]1C[C@H]1CN`, the Emax in assay [1] stood at 39%. Moreover, the EC50 in assay [3] came to 6.09 µM. Also, the result in assay [5] and in assay [6] was inactive.
Consider `C=C(F)COc1ccc(Cl)cc1[C@@H]1C[C@H]1CN`, for which, in assay [1], the maximal response (Emax) was found to be 33%. In assay [3], the EC50 is 6.88 µM. Besides, the outcome in assay [5] and in assay [6] was inactive.
